Results from ChEMBL document CHEMBL1137710, “Synthesis and in vitro antitumor activity of new quinoxaline derivatives” (2009).

Key:
Format in all cases: functional
NCI-H322M = test: Growth inhibition of human NCI-H322M cells after 48 hrs by sulforhodamine B assay
Procedure, shortened: (§1)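 NCI 60-human-tumor-cell-line panel, with compounds tested over a 5-log dose range. Values are taken from dose-response curves as log10 molar concentrations: GI50 is 50% net growth inhibition, TGI is total growth inhibition, and LC50 is 50% net cell death.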

IGROV-1 = test: Growth inhibition of human IGROV1 cells after 48 hrs by sulforhodamine B assay; conditions: IGROV-1, 48 h; procedure, shortened: as §1
MDA-MB-435 = test: Growth inhibition of human MDA-MB-435 cells after 48 hrs by sulforhodamine B assay; conditions: MDA-MB-435, 48 h; procedure, shortened: as §1
OVCAR-5 = test: Growth inhibition of human OVCAR5 cells after 48 hrs by sulforhodamine B assay; conditions: OVCAR-5, 48 h; procedure, shortened: as §1
SK-MEL-5 = test: Growth inhibition of human SK-MEL-5 cells after 48 hrs by sulforhodamine B assay; conditions: SK-MEL-5, 48 h; procedure, shortened: as §1
UACC-257 = test: Growth inhibition of human UACC257 cells after 48 hrs by sulforhodamine B assay; conditions: UACC-257, 48 h
Procedure, shortened: (§2)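 Run in the NCI 60-human-tumour-cell-line panel, tested over a 5-log dose range. Dose–response curves gave three values per cell line, each as a log10 molar concentration: GI50 (50% inhibition of net cell growth), TGI (total inhibition of net growth) and LC50 (50% net cell death). The mean graph midpoint is the arithmetic mean over all lines, with insensitive lines entered at the highest concentration tested.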

NCI-H460 [1] = test: Anticancer activity against human NCI-H460 cells assessed as cell growth at 100 uM after 48 hrs by sulforhodamine B assay; conditions: NCI-H460, 48 h, read-out: Activity
U-251 = test: Growth inhibition of human U251 cells after 48 hrs by sulforhodamine B assay; conditions: U-251, 48 h; procedure, shortened: as §2
OVCAR-4 = test: Growth inhibition of human OVCAR4 cells after 48 hrs by sulforhodamine B assay; conditions: OVCAR-4, 48 h; procedure, shortened: as §1
786-0 = test: Growth inhibition of human 786-0 cells after 48 hrs by sulforhodamine B assay; conditions: 786-0, 48 h; procedure, shortened: as §1
HOP-62 = test: Growth inhibition of human HOP62 cells after 48 hrs by sulforhodamine B assay; conditions: HOP-62, 48 h; procedure, shortened: as §1
MCF7 [2] = test: Anticancer activity against human MCF7 cells assessed as cell growth at 100 uM after 48 hrs by sulforhodamine B assay; conditions: MCF7, 48 h, read-out: Activity
TK-10 = test: Growth inhibition of human TK10 cells after 48 hrs by sulforhodamine B assay; conditions: TK-10, 48 h; procedure, shortened: as §2
PC-3 = test: Growth inhibition of human PC3 cells after 48 hrs by sulforhodamine B assay; conditions: PC-3, 48 h; procedure, shortened: as §1
NCI-H460 [3] = test: Growth inhibition of human NCI-H460 cells after 48 hrs by sulforhodamine B assay; conditions: NCI-H460, 48 h; procedure, shortened: as §1
OVCAR-8 = test: Growth inhibition of human OVCAR8 cells after 48 hrs by sulforhodamine B assay; conditions: OVCAR-8, 48 h; procedure, shortened: as §1
MCF7 [4] = test: Growth inhibition of human MCF7 cells after 48 hrs by sulforhodamine B assay; conditions: MCF7, 48 h; procedure, shortened: as §1
SF-268 [5] = test: Anticancer activity against human SF268 cells assessed as cell growth at 100 uM after 48 hrs by sulforhodamine B assay; conditions: SF-268, 48 h, read-out: Activity
[6] = Growth inhibition of human Hs 578T cells after 48 hrs by sulforhodamine B assay; procedure, shortened: as §1
UO-31 = test: Growth inhibition of human UO31 cells after 48 hrs by sulforhodamine B assay; conditions: UO-31, 48 h; procedure, shortened: as §2
SK-OV-3 = test: Growth inhibition of human SKOV3 cells after 48 hrs by sulforhodamine B assay; conditions: SK-OV-3, 48 h; procedure, shortened: as §1
SF-295 = test: Growth inhibition of human SF295 cells after 48 hrs by sulforhodamine B assay; conditions: SF-295, 48 h; procedure, shortened: as §1
COLO 205 = test: Growth inhibition of human COLO205 cells after 48 hrs by sulforhodamine B assay; conditions: COLO 205, 48 h; procedure, shortened: as §1
NCI-H522 = test: Growth inhibition of human NCI-H522 cells after 48 hrs by sulforhodamine B assay; conditions: NCI-H522, 48 h; procedure, shortened: as §1
OVCAR-3 = test: Growth inhibition of human OVCAR-3 cells after 48 hrs by sulforhodamine B assay; conditions: OVCAR-3, 48 h; procedure, shortened: as §1
SF-268 [7] = test: Growth inhibition of human SF268 cells after 48 hrs by sulforhodamine B assay; conditions: SF-268, 48 h; procedure, shortened: as §1
KM12 = test: Growth inhibition of human KM12 cells after 48 hrs by sulforhodamine B assay; conditions: KM12, 48 h; procedure, shortened: as §1
SNB-19 = test: Growth inhibition of human SNB19 cells after 48 hrs by sulforhodamine B assay; conditions: SNB-19, 48 h; procedure, shortened: as §2
MDA-MB-231 = test: Growth inhibition of human MDA-MB-231 cells after 48 hrs by sulforhodamine B assay; conditions: MDA-MB-231, 48 h; procedure, shortened: as §1
CAKI-1 = test: Growth inhibition of human Caki1 cells after 48 hrs by sulforhodamine B assay; conditions: CAKI-1, 48 h; procedure, shortened: as §1
[8] = read-out: pLC50 (the source's name) (converted)

Compound: COc1ccc(Oc2nc3cc(N)cc(N)c3nc2-c2ccccc2)cc1
- GI50 (NCI-H322M): > 100 µM
- LC50 (NCI-H322M): > 100 µM
- TGI (NCI-H322M; read-out: pTGI (converted)): > 100 µM
- GI50 (IGROV-1): 25.1 µM
- CC50 (IGROV-1; [8]): > 100 µM
- TGI (IGROV-1; read-out: pTGI (converted)): > 100 µM
- GI50 (MDA-MB-435): 40.7 µM
- CC50 (MDA-MB-435; [8]): > 100 µM
- TGI (MDA-MB-435; read-out: pTGI (converted)): > 100 µM
- GI50 (OVCAR-5): 95.5 µM
- CC50 (OVCAR-5; [8]): > 100 µM
- TGI (OVCAR-5; read-out: pTGI (converted)): > 100 µM
- GI50 (SK-MEL-5): 44.7 µM
- CC50 (SK-MEL-5; [8]): > 100 µM
- TGI (SK-MEL-5; read-out: pTGI (converted)): > 100 µM
- GI50 (UACC-257): > 100 µM
- CC50 (UACC-257; [8]): > 100 µM
- TGI (UACC-257; read-out: pTGI (converted)): > 100 µM
- growth at 100 µM (NCI-H460 [1]): -48%
- GI50 (U-251): 26.3 µM
- LC50 (50% net cell kill) (U-251): > 100 µM
- TGI (U-251; read-out: pTGI (converted)): > 100 µM
- GI50 (OVCAR-4): 3.72 µM
- CC50 (OVCAR-4; [8]): > 100 µM
- TGI (OVCAR-4; read-out: pTGI (converted)): 24.5 µM
- GI50 (786-0): 24.5 µM
- CC50 (786-0; [8]): > 100 µM
- TGI (786-0; read-out: pTGI (converted)): > 100 µM
- GI50 (HOP-62): 19.5 µM
- LC50 (HOP-62): 87.1 µM
- TGI (HOP-62; read-out: pTGI (converted)): 40.7 µM
- growth at 100 µM (MCF7 [2]): -89%
- GI50 (TK-10): 53.7 µM
- CC50 (TK-10; [8]): > 100 µM
- TGI (TK-10; read-out: pTGI (converted)): > 100 µM
- GI50 (PC-3): 15.1 µM
- CC50 (PC-3; [8]): > 100 µM
- TGI (PC-3; read-out: pTGI (converted)): > 100 µM
- GI50 (NCI-H460 [3]): 30.9 µM
- LC50 (50% net cell kill) (NCI-H460 [3]): > 100 µM
- TGI (NCI-H460 [3]; read-out: pTGI (converted)): > 100 µM
- GI50 (OVCAR-8): 32.4 µM
- CC50 (OVCAR-8; [8]): > 100 µM
- TGI (OVCAR-8; read-out: pTGI (converted)): > 100 µM
- GI50 (MCF7 [4]): 47.9 µM
- CC50 (MCF7 [4]; [8]): > 100 µM
- TGI (MCF7 [4]; read-out: pTGI (converted)): > 100 µM
- growth at 100 µM (SF-268 [5]): -56%
- GI50 [6]: 24.5 µM
- CC50 [6, 8]: > 100 µM
- TGI ([6]; read-out: pTGI (converted)): > 100 µM
- GI50 (UO-31): 28.2 µM
- CC50 (UO-31; [8]): > 100 µM
- TGI (UO-31; read-out: pTGI (converted)): > 100 µM
- GI50 (SK-OV-3): 25.7 µM
- CC50 (SK-OV-3; [8]): > 100 µM
- TGI (SK-OV-3; read-out: pTGI (converted)): 55 µM
- GI50 (SF-295): 23.4 µM
- LC50 (50% net cell kill) (SF-295): > 100 µM
- TGI (SF-295; read-out: pTGI (converted)): 52.5 µM
- GI50 (COLO 205): > 100 µM
- LC50 (50% net cell kill) (COLO 205): > 100 µM
- TGI (COLO 205; read-out: pTGI (converted)): > 100 µM
- GI50 (NCI-H522): 31.6 µM
- LC50 (NCI-H522): > 100 µM
- TGI (NCI-H522; read-out: pTGI (converted)): > 100 µM
- GI50 (OVCAR-3): 14.8 µM
- CC50 (OVCAR-3; [8]): > 100 µM
- TGI (OVCAR-3; read-out: pTGI (converted)): 72.4 µM
- GI50 (SF-268 [7]): 20.9 µM
- LC50 (SF-268 [7]): > 100 µM
- TGI (SF-268 [7]; read-out: pTGI (converted)): > 100 µM
- GI50 (KM12): 37.2 µM
- LC50 (50% net cell kill) (KM12): > 100 µM
- TGI (KM12; read-out: pTGI (converted)): > 100 µM
- GI50 (SNB-19): 64.6 µM
- LC50 (SNB-19): > 100 µM
- TGI (SNB-19; read-out: pTGI (converted)): > 100 µM
- GI50 (MDA-MB-231): 20.4 µM
- CC50 (MDA-MB-231; [8]): > 100 µM
- TGI (MDA-MB-231; read-out: pTGI (converted)): 64.6 µM
- GI50 (CAKI-1): 79.4 µM
- CC50 (CAKI-1; [8]): > 100 µM
- TGI (CAKI-1; read-out: pTGI (converted)): > 100 µM
